{"source": "paper PMC7873610", "about": "(European Journal of Medicinal Chemistry, 2021)", "key": {"[1]": {"system": "chymotrypsin-like subunit", "settings": "cited from earlier work"}, "[2]": {"target": "β5 catalytic subunit (chymotrypsin-like activity) (Homo sapiens, UniProt P20618+P28074)", "assay": "Proteasome-Glo cell-based chymotrypsin-like", "settings": "CT-L; for fold increase in inhibitory activity than compounds with unsubstituted phenyl: vs 30, 29 and BSc2189"}, "[3]": {"system": "MGC-803", "assay": "MTS cytotoxicity assay, MGC-803", "format": "cell-based", "settings": "Homo sapiens, MGC-803, 72 h, read-out: Cytotoxicity IC50 ± SEM, MGC-803", "method_in_brief": "(§1)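 HeLa, MGC-803 and SW480 cells were maintained in DMEM with 10% FBS at 37 °C and 5% CO2. Each line was plated at 5∗10^3 cells/well in 100 μL and treated with test compound for 72 h. MTS solution was added and incubated 3 more h at 37 °C, then absorbance was measured at 490 nm. Assays were run in triplicate with triplicate wells; IC50 was obtained by curve fitting.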"}, "[4]": {"system": "HeLa", "assay": "MTS cytotoxicity assay, HeLa", "format": "cell-based", "settings": "Homo sapiens, 72 h, read-out: Cytotoxicity IC50 ± SEM, Hela, MTS, 72 h", "method_in_brief": "as §1"}, "[5]": {"system": "Ramos (RA 1)", "assay": "MTS cytotoxicity assay, Ramos", "format": "cell-based", "settings": "Homo sapiens, 72 h, read-out: Cytotoxicity IC50 ± SEM, Ramos (RA 1)", "method_in_brief": "(§2)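 RPMI8226, THP-1 and Ramos cells were grown in RPMI 1640 with 10% FBS at 37 °C and 5% CO2. Cells were seeded in 100 μL at 1∗104/well (RPMI8226) or 5∗104/well (THP-1, Ramos) and exposed to test compound for 72 h. MTS was then added for 3 h at 37 °C, and OD was read at 490 nm. Triplicate experiments, triplicate wells each; IC50 from curve fitting.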"}, "[6]": {"system": "SW480", "assay": "MTS cytotoxicity assay, SW480", "format": "cell-based", "settings": "Homo sapiens, SW480, 72 h, read-out: Cytotoxicity IC50 ± SEM, SW480", "method_in_brief": "as §1"}, "[7]": {"system": "RPMI8226", "assay": "MTS cytotoxicity assay, RPMI8226", "format": "cell-based", "settings": "Homo sapiens, RPMI-8226, 72 h, read-out: Cytotoxicity IC50 ± SEM, RPMI8226", "method_in_brief": "as §2"}, "[8]": {"system": "THP-1", "assay": "MTS cytotoxicity assay, THP-1", "format": "cell-based", "settings": "Homo sapiens, THP-1, 72 h, read-out: Cytotoxicity IC50 ± SEM, THP-1", "method_in_brief": "as §2"}, "[9]": {"system": "HeLa", "settings": "read-out: IC50 in HeLa cells, previously published value; cited from earlier work"}}, "note": "Like-named read-outs stand apart in the source and are kept apart here."}
{"smiles": "Cc1ccc(NC(=O)C(=O)C(CC(C)C)NC(=O)C(CC(C)C)NC(=O)C(CC(C)C)NC(=O)OCc2ccccc2)c(C)c1", "note": "(stereo not drawn) [BSc4999]", "values": [{"measurement": "fold more potent than BSc2189", "setting": "[1]", "value": "about 2 fold"}]}
{"smiles": "CC(C)C[C@H](NC(=O)[C@H](Cc1ccccc1)NC(=O)[C@H](CC1CCCCC1)NC(=O)OCc1ccccc1)C(=O)C(=O)Nc1ccccc1", "note": "[Compound 31, ((2S)-3-cyclohexyl-1-(((2S)-1-((5-methyl-1,2-dioxo-1-(phenylamino)hexan-3-yl)amino)-1-oxo-3-phenylpropan-2-yl)amino)-1-oxopropan-2-yl)carbamic acid benzyl ester]", "values": [{"measurement": "fold increase in potency relative to analog 28", "setting": "[2]; vs 28 with Ala at P3", "value": 3, "unit": "fold"}, {"measurement": "fold reduced activity compared with 30", "setting": "[2]; vs 30 with Leu at P3", "value": "~3", "unit": "fold"}]}
{"smiles": "CC(C)C[C@H](NC(=O)OCc1ccccc1)C(=O)N[C@@H](Cc1c[nH]c2ccccc12)C(=O)N[C@@H](CC(C)C)C(=O)C(=O)Nc1cccc(S(C)(=O)=O)c1", "note": "[Compound 36, ((S)-1-(((S)-3-(1H-indol-3-yl)-1-(((S)-5-methyl-1-((3-(methylsulfonyl)phenyl)amino)-1,2-dioxohexan-3-yl)amino)-1-oxopropan-2-yl)amino)-4-methyl-1-oxopentan-2-yl)carbamic acid benzyl ester]", "values": [{"measurement": "fold increase in inhibitory activity than compounds with unsubstituted phenyl", "setting": "[2]", "value": "1.5–4 fold"}]}
{"smiles": "COc1cccc(NC(=O)C(=O)[C@H](CC(C)C)NC(=O)[C@H](CC(C)C)NC(=O)[C@H](CC(C)C)NC(=O)c2ccc(-c3ccc(C(C)=O)cc3)o2)c1", "note": "[Compound 47, N-((S)-1-(((S)-1-(((S)-1-((3-methoxyphenyl)amino)-5-methyl-1,2-dioxohexan-3-yl)amino)-4-methyl-1-oxopentan-2-yl)amino)-4-methyl-1-oxopentan-2-yl)5-(4-acetylphenyl)-furan-2-carboxamide]", "values": [{"measurement": "IC50", "setting": "[3]", "value": "85.4 ± 6.73", "unit": "nM"}, {"measurement": "IC50", "setting": "[4]", "value": "239 ± 3.28", "unit": "nM"}, {"measurement": "IC50", "setting": "[5]", "value": "38.3 ± 3.04", "unit": "nM"}, {"measurement": "IC50", "setting": "[6]", "value": "74.5 ± 3.13", "unit": "nM"}, {"measurement": "IC50", "setting": "[7]", "value": "43.4 ± 1.04", "unit": "nM"}, {"measurement": "IC50", "setting": "[8]", "value": "97.9 ± 2.79", "unit": "nM"}]}
{"smiles": "CC(C)C[C@H](NC(=O)OCc1ccccc1)C(=O)N[C@@H](CC(C)C)C(=O)N[C@@H](CC(C)C)C(=O)C(=O)Nc1ccccc1-c1ccccc1", "note": "[Compound 41, ((S)-1-(((S)-1-(((S)-1-([1,1′-biphenyl]-2-ylamino)-5-methyl-1,2-dioxohexan-3-yl)amino)-4-methyl-1-oxopentan-2-yl)amino)-4-methyl-1-oxopentan-2-yl)carbamic acid benzyl ester]", "values": [{"measurement": "fold reduced inhibitory activity", "setting": "[2]; phenyl in ortho position of head group phenyl", "value": "up to 150 fold"}]}
{"smiles": "CC(=O)c1cccc(NC(=O)C(=O)[C@H](CC(C)C)NC(=O)[C@H](Cc2ccccc2)NC(=O)[C@H](CC(C)C)NC(=O)OCc2ccccc2)c1", "note": "[Compound 34, ((S)-1-(((S)-1-(((S)-1-((3-acetylphenyl)amino)-5-methyl-1,2-dioxohexan-3-yl)amino)-1-oxo-3-phenylpropan-2-yl)amino)-4-methyl-1-oxopentan-2-yl)carbamic acid benzyl ester]", "values": [{"measurement": "fold increase in inhibitory activity than compounds with unsubstituted phenyl", "setting": "[2]", "value": "1.5–4 fold"}]}
{"smiles": "CC(=O)c1cccc(NC(=O)C(=O)[C@H](CC(C)C)NC(=O)[C@H](CC(C)C)NC(=O)[C@H](CC(C)C)NC(=O)OCc2ccccc2)c1", "note": "[Compound 38, ((S)-1-(((S)-1-(((S)-1-((3-acetylphenyl)amino)-5-methyl-1,2-dioxohexan-3-yl)amino)-4-methyl-1-oxopentan-2-yl)amino)-4-methyl-1-oxopentan-2-yl) carbamic acid benzyl ester]", "values": [{"measurement": "fold increase in inhibitory activity than compounds with unsubstituted phenyl", "setting": "[2]", "value": "1.5–4 fold"}]}
{"smiles": "CC(=O)c1ccc(-c2ccc(C(=O)N[C@@H](CC(C)C)C(=O)N[C@@H](CC(C)C)C(=O)N[C@@H](CC(C)C)C(=O)C(=O)Nc3cccc(C(C)=O)c3)o2)cc1", "note": "[Compound 46, 5-(4-acetylphenyl)-N-((S)-1-(((S)-1-(((S)-1-((3-acetylphenyl)amino)-5-methyl-1,2-dioxohexan-3-yl)amino)-4-methyl-1-oxopentan-2-yl)amino)-4-methyl-1-oxopentan-2-yl)furan-2-carboxamide]", "values": [{"measurement": "IC50", "setting": "[3]", "value": "79 ± 12.6", "unit": "nM"}, {"measurement": "IC50", "setting": "[4]", "value": "260 ± 4.34", "unit": "nM"}, {"measurement": "IC50", "setting": "[5]", "value": "26.13 ± 0.18", "unit": "nM"}, {"measurement": "IC50", "setting": "[6]", "value": "79.3 ± 1.87", "unit": "nM"}, {"measurement": "IC50", "setting": "[7]", "value": "38.1 ± 1.19", "unit": "nM"}, {"measurement": "IC50", "setting": "[8]", "value": "94.4 ± 1.45", "unit": "nM"}]}
{"smiles": "COc1ccc(C[C@H](NC(=O)[C@H](C)NC(=O)CN2CCOCC2)C(=O)N[C@@H](Cc2ccccc2)C(=O)[C@@]2(C)CO2)cc1", "note": "[ONX-0914, reference compound]", "values": [{"measurement": "IC50", "setting": "[4]", "value": 590, "unit": "nM"}, {"measurement": "IC50", "setting": "[8]", "value": 202, "unit": "nM"}]}
{"smiles": "CC(C)C[C@H](NC(=O)OCc1ccccc1)C(=O)N[C@@H](Cc1c[nH]c2ccccc12)C(=O)N[C@@H](CC(C)C)C(=O)C(=O)Nc1cccc2ccccc12", "note": "[Compound 37, ((S)-1-(((S)-3-(1H-indol-3-yl)-1-(((S)-5-methyl-1-(naphthalen-1-ylamino)-1,2-dioxohexan-3-yl)amino)-1-oxopropan-2-yl)amino)-4-methyl-1-oxopentan-2-yl) carbamic acid benzyl ester]", "values": [{"measurement": "fold decrease in inhibitory potency over 29", "setting": "[2]; 1-naphthyl vs unsubstituted phenyl head group", "value": 2, "unit": "fold"}]}
{"smiles": "CC(C)C[C@H](NC(=O)OCc1ccccc1)C(=O)N[C@@H](CC(C)C)C(=O)N[C@@H](CC(C)C)C(=O)C(=O)Nc1ccccc1", "note": "[BSc2189]", "values": [{"measurement": "IC50", "setting": "[9]", "value": 254, "unit": "nM"}]}
{"smiles": "CC(=O)c1cccc(NC(=O)C(=O)[C@H](CC(C)C)NC(=O)[C@H](Cc2c[nH]c3ccccc23)NC(=O)[C@H](CC(C)C)NC(=O)OCc2ccccc2)c1", "note": "[Compound 35, ((S)-1-(((S)-1-(((S)-1-((3-acetylphenyl)amino)-5-methyl-1,2-dioxohexan-3-yl)amino)-3-(1H-indol-3-yl)-1-oxopropan-2-yl)amino)-4-methyl-1-oxopentan-2-yl)carbamic acid benzyl ester]", "values": [{"measurement": "fold increase in inhibitory activity than compounds with unsubstituted phenyl", "setting": "[2]", "value": "1.5–4 fold"}]}
